# From PubChem BioAssay
# Only some compounds are listed: those with a hit (about 3.7% of all), similar ones and a draw of the others.
# aDG glyco act – activators of alpha-DG glycosylation, primary screen, uHTS, Pro5-aDG cells, AlphaScreen; alpha-DG glycosylation AlphaScreen (IIH6); 0% Pro5, 100% B10-LARGE cell signal; activation, % at 10 µM; 360,000 tested, 0.22% active;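 active = activation of at least 8% versus controls, or a plate z-score of at least 8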;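 also: Pro5 are CHO cells carrying HIG-tagged alpha-DG that lacks glycosylation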
# GRIN3A LBD mod – binders of NR3A ligand-binding domain, primary screen, biophysical, differential scanning fluorimetry, uHTS; Glutamate receptor ionotropic, NMDA 3A (GRIN3A) ligand-binding domain; NR3A LBD differential scanning fluorimetry, Tm shift; 0% = protein alone, 100% = glycine-bound protein; Tm shift relative to glycine control, % at 25 µM; 340,000 tested, 2.5% active; AID 1259313, 2017;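 active = melting temperature shift of at least 10% of the positive control shift, at one fixed dose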
# proCasp3 act – activators of human procaspase-3 D3A mutant, primary screen, biochemical, absorbance, PC-3 D3A mutant, single concentration; 330,000 tested, 0.11% active; recombinant procaspase-3 D3A, Ac-DEVD-pNA absorbance 405 nm; Caspase-3 (Homo sapiens), P42574; activation, % at 8.5 µM;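 active = activation above the mean of all tested compounds plus 3 SD, cut at about 21% in these data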
# Target sequence (P42574 whole entry D9A/D28A/D175A): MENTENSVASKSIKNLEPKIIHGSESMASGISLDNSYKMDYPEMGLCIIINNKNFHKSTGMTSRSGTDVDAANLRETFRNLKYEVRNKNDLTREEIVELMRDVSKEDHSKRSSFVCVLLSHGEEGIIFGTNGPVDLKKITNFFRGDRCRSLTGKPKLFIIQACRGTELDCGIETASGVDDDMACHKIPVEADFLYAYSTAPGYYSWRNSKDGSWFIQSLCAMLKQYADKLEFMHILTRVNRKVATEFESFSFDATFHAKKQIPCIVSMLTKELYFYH
#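 Evaluation: percent activation relative to control range; Material: Procaspase-3 D3A mutant, all three cleavage aspartates alanine; Compound: single dose, 8.5 µM nominal compound, 0.8% DMSO; Replication: one well per compound; Signal: absorbance at 405 nm, 0 and 120 min; Schedule: 1 h preincubation plus 2 h reaction at 25 °C.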
# procasp7 counter – procaspase-7 activators, primary screen, counter-screen for procaspase-3 activator project, biochemical, absorbance, HTS, human; Caspase-7 (Homo sapiens), P55210; activation, % at 8.5 µM; recombinant procaspase-7, Ac-DEVD-pNA absorbance 405 nm; D23A/D198A/D206A triple mutant, cannot self-cleave; scale: DMSO 0, 5 µM enzyme 100; 330,000 tested, 0.093% active; AID 463210, 2010;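 active = percent activation above the screen-wide mean plus 3 SD, cut at about 25% in these data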
# Target sequence (P55210 whole entry D23A/D198A/D206A): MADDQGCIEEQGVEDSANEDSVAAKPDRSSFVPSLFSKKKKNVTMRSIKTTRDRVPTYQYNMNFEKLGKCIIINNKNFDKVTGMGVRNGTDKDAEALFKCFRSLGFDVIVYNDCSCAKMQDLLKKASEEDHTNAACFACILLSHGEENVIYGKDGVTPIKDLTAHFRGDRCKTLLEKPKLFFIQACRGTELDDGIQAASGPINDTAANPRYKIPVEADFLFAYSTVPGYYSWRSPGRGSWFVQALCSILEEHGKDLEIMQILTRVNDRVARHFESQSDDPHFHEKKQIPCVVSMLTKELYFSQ
#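 Material: Procaspase-7 triple mutant (PC-7 D3A) | Quantity: 2 µM procaspase-7 mutant as dispensed | Reagent: DEVD-pNA substrate | Times: 1 h preincubation, 2 h reaction | Technique: 405 nm absorbance of p-nitroaniline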
# MPTP inh – mitochondrial permeability transition pore inhibitors, primary screen, biochemical, isolated mouse mitochondria, absorbance | Ca2+ swelling absorbance, 30 min | AID 602449, 2012 | 360,000 tested, 1.4% active | inhibition, % at 10 µM;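 active = inhibition of 50% or more, scaled per plate between neutral and stimulator controls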
# Numbers stand for hits; . = inactive; / = no result given.
SMILES,aDG glyco act,GRIN3A LBD mod,proCasp3 act,procasp7 counter,MPTP inh
COc1ccc2cc(-c3ccsc3)ncc2c1,.,30,.,.,.
COc1cccc(/C=N/n2nnnc2N)c1OCC#N,.,13,.,.,.
COc1cc(NC(=O)CSc2nc3[nH]ncc3c(=O)n2-c2ccc(Cl)cc2)cc(OC)c1,.,13,.,.,.
C1CCN(CCC2CCCCN2)CC1 (configuration not stated),.,/,/,/,.
O=C(c1cc(C2CC2)nc2ccccc12)N1N=C(C(F)F)CC1(O)C(F)F (configuration not stated),.,.,.,.,.
C=Cc1c(C)c2cc3[nH]c(cc4nc(cc5nc(cc1[nH]2)C(C)=C5CCC(=O)O)C(CCC(=O)O)=C4C)c(C)c3C=C,73.0,.,.,.,.
O=C(Nc1ccc(Cl)c(Cl)c1)N1CCCCCC1,.,.,.,.,.
O=C(CC(=O)c1ccccc1)Nc1cccc([N+](=O)[O-])c1,.,/,/,/,.
Cc1cc(NCCCN)nc(-c2ccccc2O)n1,.,.,.,.,.
O=C(Nc1ccc(-c2nc3ccccc3o2)cc1)c1ccc(N2C(=O)C3C4C=CC(C4)C3C2=O)cc1 (configuration not stated),.,18,.,.,.
CCc1nn(CCCC(=O)NC2CCCCC2C)c(=O)c2cc3occc3n12 (configuration not stated),.,/,/,/,.
O=C(NCCS(=O)(=O)N1CCN(c2ccc(F)cc2)CC1)c1ccco1,.,22.2,.,.,.
Cc1ccc2cc(CNC[C@H]3O[C@@H](n4cc(C)c(=O)[nH]c4=O)C[C@@H]3O)c(N3CCOCC3)nc2c1,.,/,/,/,.
O=C(Nc1ccc(-c2nc3ccccc3o2)cc1)c1ccc2c(c1)OCO2,.,25,.,.,.
CCc1ccc2c(c1)NC(=O)C2(C)Cc1ccccc1C#N (configuration not stated),.,/,/,/,.
Cc1ccc(N2N=C(c3ccc(F)cc3)CC2c2ccco2)cc1 (configuration not stated),.,.,.,.,.
Cc1cc2c(nn1)CCc1c-2no[n+]1[O-],.,.,.,.,.
O=C(O)COn1c(-c2ccccc2)nc2ccc([N+](=O)[O-])cc21,.,.,.,.,.
CCOC(=O)c1ccc(NC(=O)CCNS(=O)(=O)c2cc(Br)cnc2N)cc1,.,15,.,.,.
COc1ccc(NC(=O)c2cc(C3CCCCN3S(=O)(=O)c3c(C)noc3C)on2)c(C)c1 (configuration not stated),.,/,/,/,.
CCCCCCCCCCNC(=O)C(=O)Nc1ccccn1,.,12,.,.,.
COc1ccc(N2CCN(C(=O)CNC(=O)Cc3ccc(Cl)cc3)CC2)cc1,.,12.6,.,.,.
CCCCn1c(N)c(N(C)C(=O)c2ccc(Br)o2)c(=O)[nH]c1=O,.,.,.,.,.
Cc1ccc(Oc2cc(NC(=O)CCCn3nc([N+](=O)[O-])cc3C)cc([N+](=O)[O-])c2)cc1,.,10.2,.,.,.
Cc1ccc(CNC(=O)C(=O)NCC2OCCN2C(=O)c2cccs2)cc1 (configuration not stated),.,14.7,.,.,.
SMILES,aDG glyco act,GRIN3A LBD mod,proCasp3 act,procasp7 counter,MPTP inh
Cc1nnc(N/N=C/c2cc(C)n(-c3ccc(F)cc3)c2C)n1N,.,12,.,.,.
COc1cccc(Cn2c(C(C)n3c(C)nc4ccccc43)nc3ccccc32)c1 (configuration not stated),.,/,/,/,.
Cc1ccc(-c2ccc(/C=N/NC(=S)Nc3ccccc3)o2)cc1[N+](=O)[O-],.,27,.,.,.
O=C(Nc1ccccc1)c1cccc(N2C(=O)C3C4C=CC(C4)C3C2=O)c1 (configuration not stated),.,.,.,.,.
Cc1cc(C)c2nc(NC(=O)c3cccc(S(=O)(=O)N4CCc5ccccc54)c3)sc2c1,.,10,.,.,.
S=C(NNc1cccc(Cl)c1)NC1CCCCC1,.,.,.,.,.
Cc1ccc(NC(=O)CNc2cccc(S(=O)(=O)N3CCCCC3)c2)cc1F,.,.,.,.,.
CC1=C(C)C(=O)C(N2CCOCC2)=CC1=O,5.3,.,/,/,.
COc1ccc(C)cc1Nc1n[n+](-c2ccccc2)c(-c2cc(OC)c(OC)cc2Br)s1,.,.,.,.,.
O=C(Nc1ccccc1)c1ccc(NC(=O)C2CC2)cc1,.,16,.,.,.
Cc1onc(-c2ccccc2)c1C(=O)NCc1ccc(F)cc1,.,11,.,.,.
CCNc1ncnc2c1cnn2C1CCCCO1 (configuration not stated),.,.,/,/,.
CCOC(=O)[C@]12CCC=C1N(Cc1ccco1)C(=O)[C@H](CC(=O)NCCCCc1ccccc1)C2,.,/,/,/,.
O=C(Nc1cc(-c2ccccc2)[nH]n1)c1ccc(Cl)cc1,.,18,.,.,.
COc1cc(/C=N/NC(=O)c2c(C)nnn2-c2nonc2N)ccc1O,.,13.5,.,.,.
Cn1c2ccccc2c2cc(/C=N/NC(=O)c3ccc(O)cc3O)ccc21,.,30,.,.,.
Cc1nnc(NC(=O)c2ccc(-c3ccc(Cl)cc3)o2)s1,.,.,.,.,.
CCc1nc2ccc(C(=O)NCCCN3CCCC3=O)cn2c1N(CC)CCOC,.,/,/,/,.
COc1ccc2c(C)c(CC(=O)N3CCN(C(=O)C4COc5ccccc5O4)CC3)c(=O)oc2c1 (configuration not stated),.,.,.,.,.
COc1ccc(NC(=O)c2sc(=O)n(Cc3ccc(F)c(Cl)c3)c2C)cc1OC,.,/,/,/,.
